# Data reported in PMC11904594 (Current Research in Microbial Sciences, 2025).
# Assays:
# [1] = test system: P. aeruginosa (ST175–1); assay: Minimum bactericidal concentration; format: cell-based, Pseudomonas aeruginosa; conditions: lowest concentration reducing at least 99.9 % of growth, plated on LB, 37 °C, 24 h, triplicate
# [2] = test system: S. aureus MRSA USA 300; assay: MIC, broth microdilution; format: cell-based, Staphylococcus aureus; conditions: MHB II, 10^6 CFU/ml, 37 °C, 24 h, triplicate
# In short: (§1)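 Broth microdilution per CLSI. Strains were freshly plated on LB agar from glycerol stocks; the colistin-resistant lpxD mutant was plated on LB with 10 µg/ml colistin. Inoculum was 10^6 CFU/ml in Mueller Hinton broth II with two-fold dilutions of test compound from 100 to 0.10 µg/ml, incubated at 37 °C for 24 h. MIC was the lowest concentration with no growth.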
# [3] = test system: erythrocytes; conditions: percent hemolysis at 150 μM (table footnote); ref Oddo et al., 2016; cited from earlier work
# [4] = test system: S. aureus MRSA USA 300; assay: Minimum bactericidal concentration; format: cell-based, Staphylococcus aureus; conditions: lowest concentration reducing at least 99.9 % of growth, plated on LB, 37 °C, 24 h, triplicate
# [5] = test system: P. aeruginosa ATCC 27,853; assay: MIC, broth microdilution; format: cell-based, Pseudomonas aeruginosa; conditions: MHB II, 10^6 CFU/ml, 37 °C, 24 h, triplicate
# In short: as §1
# [6] = test system: E. coli ESBL 1057.1; assay: MIC, broth microdilution; format: cell-based, Escherichia coli; conditions: MHB II, 10^6 CFU/ml, 37 °C, 24 h, triplicate
# In short: as §1
# [7] = test system: S. aureus ATCC 29,213; assay: Minimum bactericidal concentration; format: cell-based, Staphylococcus aureus; conditions: lowest concentration reducing at least 99.9 % of growth, plated on LB, 37 °C, 24 h, triplicate
# [8] = test system: P. aeruginosa (ST175–1); assay: MIC, broth microdilution; format: cell-based, Pseudomonas aeruginosa; conditions: MHB II, 10^6 CFU/ml, 37 °C, 24 h, triplicate
# In short: as §1
# [9] = test system: 11 bacterial strains (S. aureus, P. aeruginosa, A. baumannii, K. pneumoniae, E. coli); assay: Antimicrobial activity screening, summary over groups of strains; format: cell-based; conditions: 50 µg/ml screen; all strains, Gram-negative and Gram-positive
# [10] = test system: A. baumannii IB010; assay: MIC, broth microdilution; format: cell-based, Acinetobacter baumannii; conditions: MHB II, 10^6 CFU/ml, 37 °C, 24 h, triplicate
# In short: as §1
# [11] = test system: A. baumannii Ab-1; assay: MIC, broth microdilution; format: cell-based, Acinetobacter baumannii; conditions: MHB II, 10^6 CFU/ml, 37 °C, 24 h, triplicate
# In short: as §1
# [12] = test system: E. coli ESBL 1057.1; assay: Minimum bactericidal concentration; format: cell-based, Escherichia coli; conditions: lowest concentration reducing at least 99.9 % of growth, plated on LB, 37 °C, 24 h, triplicate
# [13] = test system: S. aureus ATCC 29,213; assay: MIC, broth microdilution; format: cell-based, Staphylococcus aureus; conditions: MHB II, 10^6 CFU/ml, 37 °C, 24 h, triplicate
# In short: as §1
# [14] = test system: K. pneumoniae CG258; assay: MIC, broth microdilution; format: cell-based, Klebsiella pneumoniae; conditions: MHB II, 10^6 CFU/ml, 37 °C, 24 h, triplicate
# In short: as §1
# [15] = test system: K. pneumoniae ATCC 43,816; assay: MIC, broth microdilution; format: cell-based, Klebsiella pneumoniae; conditions: MHB II, 10^6 CFU/ml, 37 °C, 24 h, triplicate
# In short: as §1
# [16] = test system: K. pneumoniae ATCC 43,816; assay: Minimum bactericidal concentration; format: cell-based, Klebsiella pneumoniae; conditions: lowest concentration reducing at least 99.9 % of growth, plated on LB, 37 °C, 24 h, triplicate
# [17] = test system: A. baumannii Ab-1; assay: Minimum bactericidal concentration; format: cell-based, Acinetobacter baumannii; conditions: lowest concentration reducing at least 99.9 % of growth, plated on LB, 37 °C, 24 h, triplicate
# [18] = test system: A. baumannii ATCC 19,606; assay: MIC, broth microdilution; format: cell-based, Acinetobacter baumannii; conditions: MHB II, 10^6 CFU/ml, 37 °C, 24 h, triplicate
# In short: as §1
# [19] = test system: K. pneumoniae CG258; assay: Time-kill assay; format: cell-based, Klebsiella pneumoniae; conditions: 24 h
# In short: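 Broth without compound was the growth control. Samples taken at 0, 3, 6 and 24 h were diluted and plated on MH II agar for CFU counts. Each curve was run at least in duplicate.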
# [20] = test system: A. baumannii ATCC 19,606; assay: Minimum bactericidal concentration; format: cell-based, Acinetobacter baumannii; conditions: lowest concentration reducing at least 99.9 % of growth, plated on LB, 37 °C, 24 h, triplicate
# [21] = test system: E. coli ATCC 25,922; assay: Minimum bactericidal concentration; format: cell-based, Escherichia coli; conditions: lowest concentration reducing at least 99.9 % of growth, plated on LB, 37 °C, 24 h, triplicate
# [22] = test system: Galleria mellonella larvae; assay: In vivo toxicity in Galleria mellonella larvae; conditions: G. mellonella larvae, 50 µg/larvae (10 μl of 5 mg/ml), 30 °C, N=10 per group
# In short: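 Sixth-instar Galleria mellonella larvae (200–300 mg) were held in sawdust at 4 °C until use. Groups of ten were injected with 10 μl of test compound, colistin or 0.9 % NaCl saline control into the second rear proleg, then kept at 30 °C.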
# [23] = test system: P. aeruginosa ATCC 27,853; assay: Minimum bactericidal concentration; format: cell-based, Pseudomonas aeruginosa; conditions: lowest concentration reducing at least 99.9 % of growth, plated on LB, 37 °C, 24 h, triplicate
# [24] = test system: K. pneumoniae CG258; assay: Minimum bactericidal concentration; format: cell-based, Klebsiella pneumoniae; conditions: lowest concentration reducing at least 99.9 % of growth, plated on LB, 37 °C, 24 h, triplicate
# [25] = test system: A. baumannii IB010; assay: Minimum bactericidal concentration; format: cell-based, Acinetobacter baumannii; conditions: lowest concentration reducing at least 99.9 % of growth, plated on LB, 37 °C, 24 h, triplicate
# [26] = test system: E. coli ATCC 25,922; assay: MIC, broth microdilution; format: cell-based, Escherichia coli; conditions: MHB II, 10^6 CFU/ml, 37 °C, 24 h, triplicate
# In short: as §1
smiles,measurement,setting,value
"CC[C@@H](C)[C@@H](NC(=O)[C@@H](CCCCN)NC(=O)[C@@H](CCCCN)NC(=O)[C@@H](Cc1ccccc1)NC(=O)[C@@H](CC(C)C)NC(=O)[C@@H](CCCCN)NC(=O)[C@H](N)CCCCN)C(=O)N[C@H](CC(C)C)C(=O)N[C@H](CCCNC(=N)N)C(=O)N[C@H](Cc1ccc(O)cc1)C(=O)N[C@H](CC(C)C)C(N)=O [BP607, reference compound]",MBC,[1],100 µg/mL
same,MIC,[2],50 µg/mL
same,Hemolysis,[3],42%
same,MBC,[4],50 µg/mL
same,MIC,[5],25 µg/mL
same,MIC,[6],12.5 µg/mL
same,MBC,[7],50 µg/mL
same,MIC,[8],50 µg/mL
same,growth inhibition of all the strains,[9],≈ 90%
same,MIC,[10],25 µg/mL
same,MIC,[11],6.25 µg/mL
same,MBC,[12],12.5 µg/mL
same,MIC,[13],50 µg/mL
same,MIC,[14],12.5 µg/mL
same,MIC,[15],12.5 µg/mL
same,MBC,[16],12.5 µg/mL
same,MBC,[17],6.25 µg/mL
same,MIC,[18],3.13 µg/mL
same,bactericidal activity in time-kill assay,[19]; peptide at 2× MIC,bactericidal
same,bactericidal activity in time-kill assay,[19]; peptide at the MIC,maintained this bactericidal effect
same,MBC,[20],6.25 µg/mL
same,MBC,[21],6.25 µg/mL
same,mortality after 24h,[22],80%
same,MBC,[23],25 µg/mL
same,MBC,[24],12.5 µg/mL
same,MBC,[25],50 µg/mL
same,MIC,[26],6.25 µg/mL
